Numbering of substitutions follows the chain as printed. Active and inactive are the calls of the source. No cut-off for these calls is given here.
Tests used:
[1] = test system: T1, Vitamin D3 receptor (Homo sapiens), P11473 [H305A]; experiment: Agonist activity at full length human VDR H305A mutant expressed in african green monkey COS7 cells overexpressing mouse osteopontin vitamin D-responsive element assessed as transcriptional activation at 10^-6 M after 16 hrs by dual luciferase reporter gene assay; type: functional, cell-based; conditions: COS-7
T1 sequence (whole entry): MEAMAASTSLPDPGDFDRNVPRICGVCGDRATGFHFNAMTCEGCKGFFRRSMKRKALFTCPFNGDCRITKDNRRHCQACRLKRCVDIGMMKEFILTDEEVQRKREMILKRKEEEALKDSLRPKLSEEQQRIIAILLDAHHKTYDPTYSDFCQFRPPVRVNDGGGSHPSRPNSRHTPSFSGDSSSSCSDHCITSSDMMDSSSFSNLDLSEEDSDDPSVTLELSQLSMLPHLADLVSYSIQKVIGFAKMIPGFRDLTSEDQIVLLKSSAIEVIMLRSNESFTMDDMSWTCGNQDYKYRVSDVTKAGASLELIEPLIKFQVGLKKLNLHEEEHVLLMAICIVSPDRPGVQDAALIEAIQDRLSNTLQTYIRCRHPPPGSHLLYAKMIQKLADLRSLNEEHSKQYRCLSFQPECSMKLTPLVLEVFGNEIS
Procedure, shortened: (§1)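 COS-7 cells in DMEM with 5% FBS, seeded at 2 × 10⁴ per well. After 24 h they were lipofected with the mutant hVDR plasmid (pCMX-hVDR), the SPPx3-TK-Luc reporter (three mouse osteopontin VDREs) and the pRL-CMV control. After 8 h, ligand was added at 10^-6 M, or ethanol vehicle, for 16 h. Firefly luciferase was normalized to the internal control; triplicate.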

HL-60 [2] = experiment: Induction of cell differentiation in human HL60 cells after 4 days by NBT reduction assay; type: functional, cell-based
Procedure, shortened: (§2)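 HL-60 promyelocytic leukemia cells were plated at 2 × 10⁵ cells/plate in Eagle's modified medium. Compound was added at 10^-6, 10^-7 or 10^-8 M for 4 days. Differentiation was scored by nitro blue tetrazolium reduction.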

[3] = target: T2, Vitamin D3 receptor (Homo sapiens) (UniProt P11473); experiment: Antagonist activity at full length human VDR expressed in african green monkey Cos7 cells overexpressing mouse osteopontin vitamin D-responsive element assessed as inhibition of 1,25-(OH)2D3-induced transcriptional activation after 16 hrs by dual luciferase reporter gene assay; type: functional, cell-based; conditions: COS-7
T2 sequence (whole entry): T1 sequence (whole entry) with A305H
Procedure, shortened: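 Cos7 cells were transfected with full-length hVDR, the SPPx3-TK-Luc osteopontin VDRE reporter and pRL-CMV. Test ligands were given together with 10^-9 M 1,25-(OH)₂D₃ for 16 h. Dual luciferase signal was normalized to the sea pansy control, with activity at 10^-8 M 1,25-(OH)₂D₃ set as 1; triplicate.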

[4] = target: T2, Vitamin D3 receptor (Homo sapiens); experiment: Antagonist activity at full length human VDR expressed in HEK293 cells overexpressing mouse osteopontin vitamin D-responsive element assessed as inhibition of 1,25-(OH)2D3-induced transcriptional activation after 16 hrs by dual luciferase reporter gene assay; type: functional, cell-based
[5] = target: T2, Vitamin D3 receptor (Homo sapiens); experiment: Agonist activity at full length human VDR expressed in HEK293 cells overexpressing mouse osteopontin vitamin D-responsive element assessed as transcriptional activation after 16 hrs by dual luciferase reporter gene assay; type: functional, cell-based
Vitamin D3 receptor = target: T3, Vitamin D3 receptor (Bos taurus, UniProt Q28037); experiment: Displacement of [3H]1,25-(OH)2D3 from bovine thymus vitamin D receptor
T3 sequence (Q28037 whole entry): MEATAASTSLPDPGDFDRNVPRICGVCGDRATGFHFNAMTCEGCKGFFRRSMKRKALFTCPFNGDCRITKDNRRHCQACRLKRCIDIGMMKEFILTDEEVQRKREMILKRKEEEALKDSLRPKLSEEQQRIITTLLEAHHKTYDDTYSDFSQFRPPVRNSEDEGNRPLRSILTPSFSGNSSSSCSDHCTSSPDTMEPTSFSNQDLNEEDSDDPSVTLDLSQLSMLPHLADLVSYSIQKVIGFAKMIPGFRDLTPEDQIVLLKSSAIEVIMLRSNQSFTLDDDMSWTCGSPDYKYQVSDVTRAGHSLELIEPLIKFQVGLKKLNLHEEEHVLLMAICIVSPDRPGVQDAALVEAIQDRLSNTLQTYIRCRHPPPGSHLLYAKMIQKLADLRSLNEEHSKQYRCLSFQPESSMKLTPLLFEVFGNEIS
Procedure, shortened: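 Bovine thymus VDR was dissolved in 0.05 M phosphate buffer, pH 7.4, with 0.3 M KCl and 5 mM DTT. Free ligand was removed with dextran-coated charcoal (20 min, 4 °C) and supernatant radioactivity counted. Nonspecific binding was subtracted; EC₅₀ came from dose-response curves; duplicate.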

HEK293 [6] = experiment: Inhibition of 1,25-(OH)2D3-induced CYP24A1 mRNA expression in HEK293 cells at 10^-6 M after 24 hrs by quantitative real time PCR; type: functional, cell-based; conditions: Homo sapiens
Procedure, shortened: (§3)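 HEK293 cells were treated for 24 h with 10^-6 M compound, without (12) or with (15) 10^-8 M 1,25-(OH)₂D₃. CYP24A1 mRNA was measured by quantitative real-time RT-PCR and normalized to actin mRNA; mean ± SD of triplicates.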

[7] = target: T2, Vitamin D3 receptor (Homo sapiens); experiment: Antagonist activity at human VDR expressed in african green monkey COS7 cells overexpressing GAL4 response element assessed as SRC1 peptide recruitment by mammalian two hybrid assay; type: functional, cell-based; conditions: COS-7
[8] = target: T2, Vitamin D3 receptor (Homo sapiens); experiment: Antagonist activity at human VDR expressed in african green monkey COS7 cells overexpressing GAL4 response element assessed as RXRalpha recruitment by mammalian two hybrid assay; type: functional, cell-based; conditions: COS-7
HL-60 [9] = experiment: Inhibition of 1,25-(OH)2D3-induced cell differentiation in human HL60 cells assessed as morphological changes at 10^-6 M by Wright-Geimsa staining; type: functional, cell-based
Procedure, shortened: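 HL-60 cells were stained with Wright-Giemsa and their morphology examined by light microscopy.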

HL-60 [10] = experiment: Inhibition of 1,25-(OH)2D3-induced cell differentiation in human HL60 cells after 4 days by NBT reduction assay; type: functional, cell-based; procedure, shortened: as §2
HL-60 [11] = experiment: Inhibition of 1,25-(OH)2D3-induced differentiation in human HL60 cells after 4 days by NBT reduction assay
HEK293 [12] = experiment: Inhibition of 1,25-(OH)2D3-induced CYP24A1 mRNA expression in HEK293 cells after 24 hrs by real time PCR; type: functional, cell-based; conditions: Homo sapiens
Procedure, shortened: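 HEK293 cells were exposed to the indicated compound concentrations for 24 h. CYP24A1 mRNA was quantified by real-time RT-PCR against actin; triplicate.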

HEK293 [13] = experiment: Induction of CYP24A1 mRNA expression in HEK293 cells at 10^-6 M after 24 hrs by quantitative real time PCR; type: functional, cell-based; conditions: Homo sapiens; procedure, shortened: as §3
[14] = target: T2, Vitamin D3 receptor (Homo sapiens); experiment: Agonist activity at human VDR expressed in african green monkey COS7 cells overexpressing GAL4 response element assessed as RXRalpha recruitment by mammalian two hybrid assay; type: functional, cell-based; conditions: COS-7
[15] = target: T2, Vitamin D3 receptor (Homo sapiens); experiment: Agonist activity at human VDR expressed in african green monkey COS7 cells overexpressing GAL4 response element assessed as SRC1 peptide recruitment by mammalian two hybrid assay; type: functional, cell-based; conditions: COS-7
[16] = target: T2, Vitamin D3 receptor (Homo sapiens); experiment: Agonist activity at full length human VDR expressed in african green monkey Cos7 cells overexpressing mouse osteopontin vitamin D-responsive element assessed as transcriptional activation after 16 hrs by dual luciferase reporter gene assay; type: functional, cell-based; conditions: COS-7
Procedure, shortened: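 COS-7 cells in DMEM with 5% FBS were lipofected with full-length pCMX-hVDR, the SPPx3-TK-Luc osteopontin VDRE reporter and pRL-CMV. After 8 h, ligand or ethanol vehicle was added for 16 h. Dual luciferase read-out was normalized to the internal control. Activity at 10^-8 M 1,25-(OH)₂D₃ was set as 1; triplicate.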

[17] = test system: T4, Vitamin D3 receptor (Homo sapiens), P11473 [H397A]; experiment: Agonist activity at full length human VDR H397A mutant expressed in african green monkey COS7 cells overexpressing mouse osteopontin vitamin D-responsive element assessed as transcriptional activation at 10^-6 M after 16 hrs by dual luciferase reporter gene assay; type: functional, cell-based; conditions: COS-7; procedure, shortened: as §1
T4 sequence (whole entry): T1 sequence (whole entry) with A305H, H397A

Activity [3] | Activity [4] | Activity [5] | EC50 (Vitamin D3 receptor) [nM] | SMILES | Activity (HL-60 [2]) | Activity (HEK293 [6]) | further results
Dose-dependent effect | Dose-dependent effect | Dose-dependent effect | 3.4 | C=C1/C(=C\C=C2/CCC[C@]3(C)[C@@H]([C@H](C)[C@H](CCCC)C[C@H](O)C(C)C)CC[C@@H]23)C[C@@H](O)C[C@@H]1O | inactive | Active | Activity [1]: Active
Dose-dependent effect | Dose-dependent effect | Dose-dependent effect | 1.2 | C=C1/C(=C\C=C2/CCC[C@]3(C)[C@@H]([C@H](C)[C@H](CCO)CCCC)CC[C@@H]23)C[C@@H](O)C[C@@H]1O | inactive | Active | Activity [7]: Active; Activity [8]: Active; Activity (HL-60 [9]): Active; Activity (HL-60 [10]): Active; Activity (HL-60 [11]): Active; Activity (HEK293 [12]): Dose-dependent effect
 |  |  | 2 | C=C1/C(=C\C=C2/CCC[C@]3(C)[C@@H]([C@@H](C)[C@H](CCO)CCCC)CC[C@@H]23)C[C@@H](O)C[C@@H]1O | Active |  | Activity (HEK293 [13]): Active; Activity [14]: Active; Activity [15]: Active; Activity [16]: Active
 |  |  | 11 | C=C1/C(=C\C=C2/CCC[C@]3(C)[C@@H]([C@H](C)[C@@H](CCO)CCCC)CC[C@@H]23)C[C@@H](O)C[C@@H]1O | inactive |  | 

More lines, now with the values behind:

SMILES | Activity [3] | Activity [4] | Activity [5] | EC50 (Vitamin D3 receptor) [nM] | Activity (HL-60 [2]) | Activity (HEK293 [6]) | further results
C=C1/C(=C\C=C2/CCC[C@]3(C)[C@@H]([C@H](C)[C@@H](CCCC)C[C@@H](O)C(C)C)CC[C@@H]23)C[C@@H](O)C[C@@H]1O |  |  |  | 20 |  |  | 
C=C1/C(=C\C=C2/CCC[C@]3(C)[C@@H]([C@H](C)[C@@H](CCCC)C[C@H](O)C(C)C)CC[C@@H]23)C[C@@H](O)C[C@@H]1O | Dose-dependent effect | Dose-dependent effect | Dose-dependent effect | 3.8 | inactive | Active | 
C=C1/C(=C\C=C2/CCC[C@]3(C)[C@@H]([C@@H](C)[C@@H](CCO)CCCC)CC[C@@H]23)C[C@@H](O)C[C@@H]1O | Dose-dependent effect | Dose-dependent effect | Dose-dependent effect | 20 | inactive | Active | Activity [17]: Active
C=C1/C(=C\C=C2/CCC[C@]3(C)[C@@H]([C@H](C)CCCC(C)(C)O)CC[C@@H]23)C[C@@H](O)C[C@@H]1O |  |  |  |  | Active |  | Activity (HL-60 [9]): Active
C=C1/C(=C\C=C2/CCC[C@]3(C)[C@@H]([C@H](C)[C@H](CCCC)C[C@@H](O)C(C)C)CC[C@@H]23)C[C@@H](O)C[C@@H]1O |  |  |  | 16 | inactive |  | 

Reference: ChEMBL document CHEMBL1140944, “A new class of vitamin D analogues that induce structural rearrangement of the ligand-binding pocket of the receptor” (J Med Chem, 2009)
